Measurements reported in article PMC3206604 (Journal of natural products, 2011).

Assays:
[1] = system: human colon cancer cells (HT-29); test: Cytotoxicity assay; format: cell-based; conditions: HT-29 cells, standard protocol
[2] = system: HT-29 human colon cancer cells; test: Mitochondrial transmembrane potential; format: cell-based; conditions: HT-29 cells; for MTP ED50: reduction of mitochondrial transmembrane potential (ΔΨm)
Method in brief: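 ΔΨm detected with a JC-1 mitochondrial membrane potential kit, following a previously established protocol. A positive control was run alongside the test compounds. Values were reported as ED50.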

human 20S proteasome [3] = target: human 20S proteasome (Homo sapiens, UniProt P28074); test: Proteasome inhibition assay; format: biochemical; conditions: for proteasome ED50 / IC50: Table 3, results expressed as ED50; for IC50: read-out: proteasome ED50
human 20S proteasome [4] = test: Proteasome inhibition assay; format: biochemical; conditions: Table 3, results expressed as ED50

Compound | proteasome ED50 (human 20S proteasome [3]) | MTP ED50 [2] | further results
CC(=O)O[C@H]1C(=O)[C@@]2(C)[C@H]([C@H](OC(=O)c3ccccc3)[C@]3(O)C[C@H](OC(=O)[C@H](O)[C@@H](NC(=O)c4ccccc4)c4ccccc4)C(C)=C1C3(C)C)[C@]1(OC(C)=O)CO[C@@H]1C[C@@H]2O [Paclitaxel] | – | – | cytotoxicity ED50 [1]: 0.006 µM
O=C1C[C@@H](c2ccccc2)Oc2c(Cc3cc(Cc4cc(Cc5ccccc5O)ccc4O)ccc3O)c(O)c(Cc3ccccc3O)c(O)c21 [compound 1, (2S)-5,7-dihydroxy-8-(2″-hydroxy-5″-(2′‴-hydroxy-5′‴-(2″‴-hydroxybenzyl)benzyl)benzyl)-6-(2‴-hydroxybenzyl)-flavanone] | >20 µM | 3.7 µM | –
O=C1C[C@@H](c2ccccc2)Oc2c(Cc3ccccc3O)c(O)c(Cc3cc(Cc4cc(Cc5ccccc5O)ccc4O)ccc3O)c(O)c21 [compound 2, (2S)-5,7-dihydroxy-6-(2‴-hydroxy-5‴-(2′‴-hydroxy-5′‴-(2″‴-hydroxybenzyl)benzyl)benzyl)-8-(2″-hydroxybenzyl)-flavanone] | >20 µM | 6.8 µM | –
O=C1C[C@@H](c2ccccc2)Oc2cc(O)c(Cc3ccccc3O)c(O)c21 [compound 5, isochamanetin] | – | 7.7 µM | IC50 (human 20S proteasome [3]): > 20 µM
O=C1C[C@@H](c2ccccc2)Oc2c(Cc3ccccc3O)c(O)c(Cc3ccccc3O)c(O)c21 [compound 7, dichamanetin] | – | 3.6 µM | inhibitory effect in proteasome assay (human 20S proteasome [3]; human 20S proteasome bioassay): did not show any inhibitory effect; proteasome ED50 (human 20S proteasome [4]): >20 µM
pipercallosine [compound 11] | >20 µM | 4.6 µM | –
O=C1C[C@@H](c2ccccc2)Oc2cc(O)cc(O)c21 [compound 10, pinocembrin] | – | >20 µM | MTP ED50 (text, printed in μg/mL) ([2]; called inactive): > 20 µg/mL; IC50 (human 20S proteasome [3]): 2.87 ± 0.26 µM
O=C1C[C@@H](c2ccccc2)Oc2c(Cc3cc(Cc4ccccc4O)ccc3O)c(O)c(Cc3cc(Cc4cc(Cc5ccccc5O)ccc4O)ccc3O)c(O)c21 [compound 4, (2S)-5,7-dihydroxy-6-(2‴-hydroxy-5‴-(2″‴-hydroxy-5″‴-(2‴‴-hydroxybenzyl)benzyl)benzyl)-8-(2″-hydroxy-5′‴-(2′‴-hydroxybenzyl)benzyl)-flavanone] | >20 µM | 3.9 µM | –
5,7-dihydroxy-6-(2‴-hydroxy-5‴-(2′‴-hydroxy-5′‴-(2″‴-hydroxy-5″‴-(2‴‴-hydroxybenzyl)benzyl)benzyl) benzyl)-8-(2″-hydroxybenzyl)-flavanone [compound 3] | >20 µM | 2.5 µM | –

Second part, led by results:

proteasome ED50 (human 20S proteasome [3]) | Compound | MTP ED50 [2] | further results
3.45 ± 0.18 µM | 7-methoxydichamanetin [compound 8] | 1.6 µM | –
>20 µM | 5″-(2′‴-hydroxybenzyl)uvarinol [compound 9] | 2.3 µM | –
>20 µM | 7-methoxychamanetin [compound 6] | 13.6 µM | –
